The target in assay [1] is T1, Polyunsaturated fatty acid 5-lipoxygenase (Rattus norvegicus) (UniProt P12527).
T1 sequence (whole entry): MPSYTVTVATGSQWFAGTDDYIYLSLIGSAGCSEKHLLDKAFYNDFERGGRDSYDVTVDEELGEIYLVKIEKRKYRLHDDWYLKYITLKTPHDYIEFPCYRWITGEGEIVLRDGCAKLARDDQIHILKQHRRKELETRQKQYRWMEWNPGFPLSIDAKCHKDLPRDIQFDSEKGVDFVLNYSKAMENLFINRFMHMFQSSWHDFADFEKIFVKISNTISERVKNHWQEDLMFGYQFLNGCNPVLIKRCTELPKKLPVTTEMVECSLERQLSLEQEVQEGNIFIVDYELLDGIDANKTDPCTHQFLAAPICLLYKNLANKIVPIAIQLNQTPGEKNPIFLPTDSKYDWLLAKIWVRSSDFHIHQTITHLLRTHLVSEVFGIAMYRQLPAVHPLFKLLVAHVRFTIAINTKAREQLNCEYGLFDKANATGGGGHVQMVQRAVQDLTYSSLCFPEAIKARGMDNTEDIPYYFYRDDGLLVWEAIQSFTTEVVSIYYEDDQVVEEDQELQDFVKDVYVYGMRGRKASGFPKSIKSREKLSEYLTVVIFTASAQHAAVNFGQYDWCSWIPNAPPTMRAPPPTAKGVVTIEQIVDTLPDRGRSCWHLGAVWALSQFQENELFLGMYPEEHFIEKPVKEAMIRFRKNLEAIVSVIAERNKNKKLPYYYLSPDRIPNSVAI
Briefly: Ability to inhibit 5-lipoxygenase by using a crude preparation of the cytosolic enzyme from the rat basophilic leukemia (RBL-1) cell line at a concentration of 25 uM. In kind it is cell-based.

For assay [2], the target named is Cyclooxygenase (Bos taurus) (UniProt O62664+O62698). As to the kind of experiment: Ability to inhibit Prostaglandin G/H synthase by using the bovine seminal vesicle enzyme assay on BSV cell line at a concentration of 75 uM. In kind it is tissue-based. The essentials: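 Bovine seminal vesicle cyclooxygenase (40 μg) with Tris pH 8.5 and cofactors (glutathione, epinephrine, EDTA) is chilled on ice. Compound in DMSO diluted with Tris is added, then preincubated 2 min at 37 °C. [14C]arachidonic acid (0.2 μCi/mL in 0.1 mM sodium arachidonate) is added and the reaction runs 10 min. Duplicates are run; values are the percent inhibition at the concentration shown.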

Assay [3] concerns Mus musculus. As to the kind of experiment: Percentage inhibition of the mouse arachidonic acid induced ear edema assay (AA) at a dose of 100 ug/ear. In kind it is functional. In a few lines:
(§1)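 Groups of 10 male CF1 mice (18–20 g). Compound in acetone is applied topically to both ears just before 1 mg arachidonic acid in acetone is applied to one ear; the other ear serves as control. Mice are killed 60 min later and 6-mm ear punches weighed; swelling is the weight difference. %Inhibition = [(C−T)/C]×100, with Student's t test.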

Assay [4] addresses T2, Polyunsaturated fatty acid 5-lipoxygenase (Rattus norvegicus, UniProt P12527).
T2 sequence (P12527 whole entry): T1 sequence (whole entry)
As to the kind of experiment: Ability to inhibit 5-lipoxygenase by using a crude preparation of the cytosolic enzyme from the rat basophilic leukemia (RBL-1) cell line. Format: cell-based. The essentials: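 Crude cytosolic enzyme (supernatant) from RBL-1 cells, amount giving net 3300–3800 dpm 5-HETE (9–20 μg cell protein/assay). Enzyme is preincubated 5 min at 37 °C, pH 7.0, with compound (in 5% DMSO/Tris pH 8.5) in phosphate buffer with EDTA, gelatin, glutathione, CaCl2 and 0.012 mM indomethacin. Reaction is started with 0.042 mM final [14C]arachidonic acid and stopped by freezing after 2 min.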

The subject of assay [5] is Mus musculus. Briefly: Effective dose to inhibit 50% of mouse arachidonic acid induced ear edema assay. Format: functional. In a few lines:
as §1

In assay [6] the target is T3, Cyclooxygenase (Bos taurus, UniProt O62664+O62698).
T3 sequence (O62664 whole entry): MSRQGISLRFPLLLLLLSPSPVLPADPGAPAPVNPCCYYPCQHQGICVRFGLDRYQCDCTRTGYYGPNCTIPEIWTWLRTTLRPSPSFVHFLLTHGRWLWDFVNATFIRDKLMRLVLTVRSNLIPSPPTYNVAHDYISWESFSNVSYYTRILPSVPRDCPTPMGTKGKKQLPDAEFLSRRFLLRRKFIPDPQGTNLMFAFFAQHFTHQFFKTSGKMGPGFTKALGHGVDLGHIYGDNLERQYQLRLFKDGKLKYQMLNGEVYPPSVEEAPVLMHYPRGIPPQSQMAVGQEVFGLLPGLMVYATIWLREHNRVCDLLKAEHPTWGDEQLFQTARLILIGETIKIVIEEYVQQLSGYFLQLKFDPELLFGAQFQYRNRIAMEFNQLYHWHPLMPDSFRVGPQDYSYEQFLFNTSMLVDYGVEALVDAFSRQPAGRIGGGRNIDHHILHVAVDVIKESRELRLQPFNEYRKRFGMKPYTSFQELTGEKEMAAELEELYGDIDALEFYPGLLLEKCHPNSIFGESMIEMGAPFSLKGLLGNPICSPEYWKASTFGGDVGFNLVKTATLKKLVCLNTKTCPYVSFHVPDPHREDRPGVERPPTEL
T3 sequence (O62698 whole entry): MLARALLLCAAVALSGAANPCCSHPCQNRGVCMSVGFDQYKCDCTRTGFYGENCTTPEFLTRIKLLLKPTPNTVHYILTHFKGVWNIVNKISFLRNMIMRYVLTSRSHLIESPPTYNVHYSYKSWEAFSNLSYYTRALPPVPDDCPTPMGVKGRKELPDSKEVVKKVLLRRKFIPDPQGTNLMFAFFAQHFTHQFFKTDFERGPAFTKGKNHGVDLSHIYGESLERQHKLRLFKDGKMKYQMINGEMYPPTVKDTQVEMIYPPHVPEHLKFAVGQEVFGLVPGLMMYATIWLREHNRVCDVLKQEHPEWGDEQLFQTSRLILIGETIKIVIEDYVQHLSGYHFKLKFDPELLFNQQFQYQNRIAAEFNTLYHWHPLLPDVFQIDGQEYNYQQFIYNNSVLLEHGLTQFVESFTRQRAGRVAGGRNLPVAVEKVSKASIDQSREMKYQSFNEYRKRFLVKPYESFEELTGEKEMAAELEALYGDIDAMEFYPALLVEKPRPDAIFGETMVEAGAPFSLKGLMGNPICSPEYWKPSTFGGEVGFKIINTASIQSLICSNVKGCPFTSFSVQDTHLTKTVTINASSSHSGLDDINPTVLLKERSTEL
As to the kind of experiment: In vitro inhibition of Prostaglandin G/H synthase in BSV cell line. Format: cell-based.

Assay [7] has as its system Mus musculus. Briefly: percentage inhibition of the mouse arachidonic acid induced ear edema assay (AA) (Dose is 100 ug/ear). In kind it is functional. In a few lines: as §1

As usually defined, the inhibition is the change of the read-out against control, counted positive when it falls. By Inhibition is commonly meant the relative decrease from the control value, in per cent. A low value points to little suppression. Turning to `CCOC(=O)CCCC(=O)c1ccc2ccccc2c1O`, the inhibition in assay [1] was found to be 23%; in assay [2] it was 12%. The Inhibition in assay [3] is 13%.

Broadly, the IC50 is the midpoint of a concentration-inhibition curve. In assay [2], `CCOC(=O)CCC/C(=N\O)c1ccc2ccccc2c1O` returned an inhibition of 27%. Further, in assay [3], the Inhibition is given as 29%. In addition, 2700 nM corresponded to half-maximal inhibition in assay [4] (IC50).

For `O=C(O)c1c(Cc2ccccc2)ccc2ccccc12`, the inhibition in assay [1] came out at 2%; in assay [2] it was 15%. The compound also had an Inhibition in assay [3] of 0%.

For `Oc1c(Cc2ccccc2)ccc2ccccc12`, the ED50 in assay [5] worked out at 9.4 ug ear-1. In addition, in assay [3], the Inhibition turned out to be 82%. The IC50 amounted to 19 nM in assay [4] and 3.4 µM in assay [6].

As for `Oc1ccc2ccccc2c1Cc1ccccc1`, in assay [7], the Inhibition worked out at 23%. Also, the IC50 in assay [4] is 3900 nM; in assay [6] it was 16 µM.

`CC(C)(C)c1ccc2ccccc2c1O` had an Inhibition in assay [3] of 67%. Moreover, the IC50 in assay [4] was 180 nM; in assay [6] it was 37 µM.

Take `Oc1ccccc1Cc1ccccc1`: the inhibition in assay [2] is 22%. In assay [3], this compound showed an Inhibition of 32%. This compound also displayed an IC50 in assay [4] of 63000 nM.

Consider `Oc1cccc2ccccc12` [1-NAPHTHOL], for which the Inhibition in assay [3] is 59%. Moreover, the results for the IC50 in assay [4] and in assay [6] were 3600 nM and 2 µM, respectively.

Consider `O=C1C=C(Cc2ccccc2)C(=O)c2ccccc21`, for which the inhibition in assay [2] came to 16%. The same compound yielded an Inhibition in assay [3] of 59%. In assay [4], this compound returned an IC50 of 290 nM.

Turning to `Oc1ccc(Cc2ccccc2)c2ccccc12`, the Inhibition in assay [3] amounted to 42%. Also, the figures for the concentration for half-maximal inhibition (IC50) in assay [4] and in assay [6] were 820 nM and 5.9 µM, respectively.

The compound `C=CCc1ccc2ccccc2c1O` displayed an ED50 in assay [5] of 4.4 ug ear-1. Moreover, in assay [3], the Inhibition was determined as 91%. Also, the figures for the IC50 in assay [4] and in assay [6] were 56 nM and 18 µM, respectively.

As to `O=C(O)CCCCc1ccc2ccccc2c1O`, in assay [3], the Inhibition was 9%. The IC50 came out at 4200 nM in assay [4] and 720 µM in assay [6].

`O=C1CCN(c2ccccc2)N1` [PHENIDONE]: the ED50 in assay [5] was 41 ug ear-1. The compound further had an inhibition in assay [2] of 31%. The compound further yielded an Inhibition in assay [3] of 58%.

`CCOC(=O)/C=C/c1ccc2ccccc2c1O`: the Inhibition in assay [3] turned out to be 0%. Besides, the IC50 in assay [4] was found to be 45 nM; in assay [6] it was 11 µM.

`CC(=O)Nc1c(Cc2ccccc2)ccc2ccccc12` showed an inhibition in assay [1] of 13%. In assay [3], this compound had an Inhibition of 8%.

`CCOC(=O)CCc1ccc2ccccc2c1O` returned an Inhibition in assay [3] of 69%. The IC50 came to 58 nM in assay [4] and 13 µM in assay [6].

`Oc1cc(Cc2ccccc2)cc2ccccc12`: in assay [3], the Inhibition is on record as 28%. Further, the IC50 in assay [4] was 690 nM; in assay [6] it was 2.7 µM.

As to `Oc1c(/C=C\c2ccccc2)ccc2ccccc12`, in assay [3], the Inhibition is 65%. Also, the IC50 was determined as 160 nM in assay [4] and 13 µM in assay [6].

For `COc1ccc2c(c1)c(CC(=O)O)c(C)n2C(=O)c1ccc(Cl)cc1` [INDOMETHACIN], in assay [1], the inhibition amounted to 47%. Moreover, in assay [5], the ED50 was found to be 780 ug ear-1. In addition, the Inhibition in assay [3] stood at 20%.

In the case of `COc1c(OC)c(OC(C)=O)c2cc(Cl)ccc2c1OC(C)=O` [LONAPALENE], the ED50 in assay [5] stood at 100 ug ear-1. This compound also came in with an inhibition in assay [2] of 0%. Further, in assay [3], the Inhibition is 50%. In addition, the IC50 in assay [4] came to 700 nM.

Consider `O=C(c1ccccc1)c1ccc2ccccc2c1O`, for which the inhibition in assay [2] turned out to be 26%. The Inhibition in assay [3] stood at 30%. It took 20000 nM to reach half-maximal inhibition in assay [4] (IC50).

In assay [2], `CCOC(=O)c1ccc2ccccc2c1O` yielded an inhibition of 0%. Also, the Inhibition in assay [3] is on record as 0%. Also, in assay [4], the 50% inhibitory concentration (IC50) was 25000 nM.

Compound `CCOC(=O)CCCCc1ccc2ccccc2c1O` gave an ED50 in assay [5] of 40 ug ear-1. Further, the Inhibition in assay [3] is on record as 74%. The IC50 in assay [4] worked out at 11 nM; in assay [6] it was 18 µM.

Compound `Oc1c(Cc2ccccc2)cccc1Cc1ccccc1` yielded an Inhibition in assay [3] of 21%. Further, the IC50 is 8800 nM in assay [4] and 52 µM in assay [6].

`OCc1ccccc1/C=C/Cc1cc2c(cc1O)CCO2` registered an ED50 in assay [5] of 55 ug ear-1. Besides, the Inhibition in assay [3] turned out to be 52%. Besides, the IC50 amounted to 250 nM in assay [4] and 57 µM in assay [6].

As to `Oc1cc2ccccc2cc1Cc1ccccc1`, the Inhibition in assay [3] was 33%. The figures for the IC50 in assay [4] and in assay [6] were 7200 nM and 35 µM, respectively.

Compound `OCCOc1c(Cc2ccccc2)ccc2ccccc12` returned an inhibition in assay [2] of 28%. Further, the Inhibition in assay [3] is 12%. The compound also yielded an IC50 in assay [4] of 40000 nM.

`CC(c1ccccc1)c1ccc2ccccc2c1O` (stereo unspecified) came in with an Inhibition in assay [3] of 45%. Moreover, the figures for the IC50 in assay [4] and in assay [6] were 70 nM and 8.7 µM, respectively.

For the compound `COc1c(Cc2ccccc2)ccc2ccccc12`, the inhibition in assay [2] is 0%. The same compound returned an Inhibition in assay [3] of 5%. Further, in assay [4], the IC50 worked out at 55000 nM.

Values taken from ChEMBL document CHEMBL1124955, “2-substituted-1-naphthols as potent 5-lipoxygenase inhibitors with topical antiinflammatory activity” (J Med Chem, 1990).
